≈ marks a conversion by molar mass, not a printed value. Calls of active or inactive are those of the source. No cut-off for these calls is given here.
Legend:
Prothrombin [1] = molecular target: T1, Prothrombin (Bos taurus, UniProt P00735); assay: Inhibition of bovine thrombin assessed as reduction in hydrolysis of chromogenic substrate S-2238 by Cheng-Prusoff equation analysis
[2] = Lipophilicity, logKw of the compound by RP-HPLC method; type: physicochemical
Summary of the method: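 RP-HPLC on C18 column at 25 °C, 1.0 mL/min, UV 288 nm; capacity factors k′ = (tR − t0)/t0 measured at MeOH volume fractions 0.8 to 0.4 in 0.05 steps; log k′w taken as the polycratic capacity factor.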

Plasma [3] = assay: Anticoagulant activity in recombinant tissue factor and procoagulant phospholipids-stimulated human citrated plasma assessed as inhibition of thrombin peak by fluorometry based calibrated automated thrombography; type: functional, cell-free
Summary of the method: (§1)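 Pooled citrated human plasma spiked with test compounds at 0.01−10 μM or vehicle; 80 μL plasma incubated 10 min at 37 °C; thrombin generation triggered by low tissue factor, phospholipids and calcium. Lag-time, thrombin peak and endogenous thrombin potential (area under curve) read by calibrated automated thrombography and expressed as percent of vehicle control.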

[4] = Stability in 0.05 M pH 7.4 phosphate buffer containing 0.15 M KCl assessed as unhydrolyzed compound after 4 hrs at 37 degC; type: physicochemical; conditions: read-out: Stability
Summary of the method: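 10 mM acetonitrile stock diluted to 250 μM final in 0.05 M phosphate buffer pH 7.40 with 0.15 M KCl, 37 °C; samples withdrawn at t0 and fixed times, filtered and analysed by HPLC (UV 288 nm) for remaining unhydrolyzed compound.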

Plasma [5] = assay: Anticoagulant activity in recombinant tissue factor and procoagulant phospholipids-stimulated human citrated plasma assessed as reduction in endogenous thrombin potential by fluorometry based calibrated automated thrombography; type: functional, cell-free; summary of the method: as §1
Plasma [6] = assay: Profibrinolytic activity in tissue factor-induced human plasma exposed to exogenous tissue plasminogen activator assessed as time needed to lyse 50% fibrin clot by turbidimetric assay; type: functional, cell-free
Summary of the method: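 Turbidimetric clot lysis at 37 °C: citrated human plasma spiked with compound or vehicle, plus phospholipids, t-PA (40 ng/mL stock), Tris-NaCl pH 7.4 and TF; clotting started with CaCl2. A405 read each minute for 3 h; lysis time from clot formation to midpoint of turbid-to-clear transition, as percent of vehicle; three independent plasma samples.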

Prothrombin [7] = molecular target: T1, Prothrombin; assay: Inhibition of bovine thrombin assessed as reduction in hydrolysis of chromogenic substrate S-2238 by Lineweaver-Burk analysis
Plasma [8] = assay: Anticoagulant activity in recombinant tissue factor and procoagulant phospholipids-stimulated human citrated plasma assessed as increase in time required to generate first traces of thrombin at 10 uM by fluorometry based calibrated automated thrombography; type: functional, cell-free
Summary of the method: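 Pooled citrated human plasma spiked with test compound or vehicle (0.01−10 μM); clotting triggered by low tissue factor, phospholipids and calcium; thrombin generation followed by calibrated automated thrombography, 80 μL plasma preincubated 10 min at 37 °C. Lag-time = time to first traces of thrombin, expressed as percent of vehicle control plasma.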

Plasma [9] = assay: Anticoagulant activity in recombinant tissue factor and procoagulant phospholipids-stimulated human citrated plasma assessed as increase in time required to generate first traces of thrombin at 2 to 10 uM by fluorometry based calibrated automated thrombography; type: functional, cell-free; summary of the method: as §1
Coagulation factor X [10] = molecular target: T2, Coagulation factor X (Homo sapiens, UniProt P00742); assay: Inhibition of human factor10a assessed as reduction in hydrolysis of chromogenic substrate S-2765 by Lineweaver-Burk analysis
Summary of the method: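 Human fXa fixed at 2 nM, S-2765 varied 25−200 μM, without or with inhibitor at four concentrations, pH 8, A405 initial rates; Lineweaver−Burk (1/v vs 1/[S]) plots used to assign inhibition type.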

Coagulation factor X [11] = molecular target: T2, Coagulation factor X; assay: Inhibition of human factor10a assessed as reduction in hydrolysis of chromogenic substrate S-2765 by Cheng-Prusoff equation analysis
Summary of the method: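 Chromogenic assay at pH 8: 2 nM human fXa with 0.04 mM S-2765, or 0.41 U/mL bovine thrombin with 0.05 mM S-2238 (final). Enzyme preincubated with inhibitor (0.01−100 nM or 0.01−100 μM, ≤1% DMSO); substrate added, A405 followed 5 min.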

[12] = Aqueous solubility in pH 7.4 0.05 M phosphate buffer by HPLC method; type: physicochemical
Summary of the method: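 Excess solid (4−10 mg) in 0.05 M phosphate buffer pH 7.4 with 0.15 M KCl, shaken 1 h at 25 °C, then 15 min unshaken. Supernatant filtered and quantified by C18 HPLC (MeOH/0.05 M phosphate pH 4.5, UV 288 nm) against calibration curves of peak area.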

[13] = Stability in human plasma assessed as unhydrolyzed compound after 4 hrs at 37 degC by HPLC method; type: ADME, cell-free; conditions: read-out: Stability
Summary of the method: (§2)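 10 mM ACN stock diluted to 250 μM final in preheated 37 °C human serum (lyophilized, reconstituted in water). Incubation stopped at fixed times with ice-cold ACN; remaining parent measured by HPLC; first-order half-life derived.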

[14] = Half life in human plasma at 37 degC by HPLC method; type: ADME, cell-free; summary of the method: as §2
Coagulation factor X [15] = molecular target: T2, Coagulation factor X; assay: Inhibition of human factor10a assessed as reduction in hydrolysis of chromogenic substrate S-2765 at 1 mM by Cheng-Prusoff equation analysis
Prothrombin (Bos taurus) = Prothrombin (Bos taurus) (UniProt P00735); assay: Inhibition of bovine thrombin assessed as reduction in hydrolysis of chromogenic substrate S-2238 at 1 mM by Cheng-Prusoff equation analysis
[16] = Homo sapiens, Plasma, read-out: IC50
[17] = Homo sapiens, Plasma, read-out: EC50

T2 sequence (P00742 41-179 limits assumed): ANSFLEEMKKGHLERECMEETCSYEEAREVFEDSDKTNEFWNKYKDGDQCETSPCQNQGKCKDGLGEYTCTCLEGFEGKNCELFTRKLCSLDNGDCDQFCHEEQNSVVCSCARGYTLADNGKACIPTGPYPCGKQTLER
T2 sequence (P00742 235-488 limits assumed): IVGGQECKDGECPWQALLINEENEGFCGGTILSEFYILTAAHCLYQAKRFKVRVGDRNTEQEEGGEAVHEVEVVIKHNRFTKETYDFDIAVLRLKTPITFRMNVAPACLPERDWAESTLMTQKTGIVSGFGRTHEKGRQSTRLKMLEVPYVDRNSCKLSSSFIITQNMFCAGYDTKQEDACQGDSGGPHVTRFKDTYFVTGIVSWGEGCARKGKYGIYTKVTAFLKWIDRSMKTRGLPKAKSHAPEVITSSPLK

SMILES	Ki (Prothrombin [1])	logKw [2]	IC50 (Plasma [3])	remaining at 4 h [4]	IC50 (Plasma [5]; [16])	EC50 (Plasma [6]; [17])	Ki (Coagulation factor X [11])	solubility [12]	inhibition (Coagulation factor X [15])	inhibition (Prothrombin (Bos taurus))	fold change (FC) (Plasma [8])	Activity (Plasma [9])	further results
CC(=O)OC[C@H]1O[C@@H](OCCCOc2cccc(OCc3cc(-c4ccc(Cl)s4)on3)c2NC(=O)C2CCN(C(C)C)CC2)[C@H](OC(C)=O)[C@@H](OC(C)=O)[C@@H]1OC(C)=O	160 nM	5.07	1200 nM	> 90%	10000 nM	1800 nM	0.25 nM	< 1 µM			9	Active	half-life [14]: 2.8 h
CC(C)N1CCC(C(=O)Nc2ccccc2OCCCO[C@@H]2[C@@H](O)[C@H](O)[C@@H](CO)O[C@H]2O)CC1									14%	28%			
CC(C)N1CCC(C(=O)Nc2ccccc2)CC1									13%	16%			
CC1CNc2c(cccc2S(=O)(=O)N[C@@H](CCCNC(=N)N)C(=O)N2CC[C@@H](C)C[C@@H]2C(=O)O)C1 (stereo not given in full) [ARGATROBAN]			1900 nM		2400 nM	600 nM							
COc1ccccc1NC(=O)C1CCN(C(C)C)CC1									16%	0%			

More lines, main results first:

Ki (Prothrombin [1])	logKw [2]	IC50 (Plasma [3])	remaining at 4 h [4]	IC50 (Plasma [5]; [16])	EC50 (Plasma [6]; [17])	Ki (Coagulation factor X [11])	solubility [12]	inhibition (Coagulation factor X [15])	inhibition (Prothrombin (Bos taurus))	SMILES	fold change (FC) (Plasma [8])	Activity (Plasma [9])	further results
100 nM	3.07	300 nM	> 90%	3400 nM	300 nM	0.09 nM	7330 µM (≈ 5100 µg/mL)			CC(C)N1CCC(C(=O)Nc2c(OCCCO[C@@H]3O[C@H](CO)[C@@H](O)[C@H](O)[C@H]3O)cccc2OCc2cc(-c3ccc(Cl)s3)on2)CC1	15	Active	Ki (Prothrombin [7]): 96 nM; Ki (Coagulation factor X [10]): 0.87 nM; remaining at 4 h [13]: > 90%
31000 nM						11600 nM				Nc1ccccc1OCc1cc(-c2ccc(Cl)s2)on1			
133000 nM						6900 nM				Nc1c(OCCCO[C@@H]2O[C@H](CO)[C@@H](O)[C@H](O)[C@H]2O)cccc1OCc1cc(-c2ccc(Cl)s2)on1			
29800 nM						18300 nM				Nc1c(OCCCO)cccc1OCc1cc(-c2ccc(Cl)s2)on1			
	3.49	10000 nM	> 90%			0.6 nM	530 µM (≈ 244 µg/mL)			CC(C)N1CCC(C(=O)Nc2ccccc2OCc2cc(-c3ccc(Cl)s3)on2)CC1	3	Active	IC50 (Plasma [5]): Not Active; EC50 (Plasma [6]): Not Active; Ki (Coagulation factor X [10]): 0.11 nM; remaining at 4 h [13]: > 90%

Reference: ChEMBL document CHEMBL3352590, “How a β-D-glucoside side chain enhances binding affinity to thrombin of inhibitors bearing 2-chlorothiophene as P1 moiety: crystallography, fragment deconstruction study, and evaluation of antithrombotic properties” (J Med Chem, 2014)
